By inhibition is commonly meant the share of the control response that was lost under treatment. What is called pKi is −log10 of the Ki, conventionally taken in molar units. Higher therefore signals a low Ki.

From ChEMBL document CHEMBL4304834, “3-Amino-chromanes and Tetrahydroquinolines as Selective 5-HT2B, 5-HT7, or σ1 Receptor Ligands” (ACS Med Chem Lett, 2019) come the findings set out here.

For test [1], the target named is T1, 5-hydroxytryptamine receptor 3A (Homo sapiens) (UniProt P46098).
T1 sequence (whole entry): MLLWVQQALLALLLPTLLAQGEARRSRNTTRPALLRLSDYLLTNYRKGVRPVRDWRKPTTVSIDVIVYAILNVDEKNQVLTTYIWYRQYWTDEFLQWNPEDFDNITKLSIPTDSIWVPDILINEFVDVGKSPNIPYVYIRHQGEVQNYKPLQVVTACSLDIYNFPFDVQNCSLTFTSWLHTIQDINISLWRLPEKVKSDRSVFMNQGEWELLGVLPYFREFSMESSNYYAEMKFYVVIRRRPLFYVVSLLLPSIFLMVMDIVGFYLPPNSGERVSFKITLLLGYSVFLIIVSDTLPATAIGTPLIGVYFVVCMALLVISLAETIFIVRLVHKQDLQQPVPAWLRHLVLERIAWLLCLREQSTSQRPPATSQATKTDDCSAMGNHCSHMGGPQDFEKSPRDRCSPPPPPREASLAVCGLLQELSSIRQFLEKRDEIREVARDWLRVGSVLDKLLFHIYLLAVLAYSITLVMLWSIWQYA
Kind of test: Displacement of [3H]-GR65630 from human recombinant 5-HT3 receptor expressed in HEKT cells at 10 uM after 90 mins by microbeta scintillation counting method relative to control. The class given is cell-based. The procedure, abridged:
(§1)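 Radioligand binding run by the NIMH Psychoactive Drug Screening Program. […] Otherwise Ki comes from sigmoidal curve fits of triplicate measurements in a single experiment, or is averaged over repeated experiments each run in triplicate.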

For test [2], the target named is 5-hydroxytryptamine receptor 1E (Homo sapiens, UniProt P28566). Kind of test: Displacement of [3H]-HT from human recombinant 5-HT1E receptor expressed in stable HEK cells after 90 mins by microbeta scintillation counting method. It counts as cell-based. The procedure, abridged:
as §1

Test [3] addresses T2, Alpha-1D adrenergic receptor (Homo sapiens) (UniProt P25100).
T2 sequence (whole entry): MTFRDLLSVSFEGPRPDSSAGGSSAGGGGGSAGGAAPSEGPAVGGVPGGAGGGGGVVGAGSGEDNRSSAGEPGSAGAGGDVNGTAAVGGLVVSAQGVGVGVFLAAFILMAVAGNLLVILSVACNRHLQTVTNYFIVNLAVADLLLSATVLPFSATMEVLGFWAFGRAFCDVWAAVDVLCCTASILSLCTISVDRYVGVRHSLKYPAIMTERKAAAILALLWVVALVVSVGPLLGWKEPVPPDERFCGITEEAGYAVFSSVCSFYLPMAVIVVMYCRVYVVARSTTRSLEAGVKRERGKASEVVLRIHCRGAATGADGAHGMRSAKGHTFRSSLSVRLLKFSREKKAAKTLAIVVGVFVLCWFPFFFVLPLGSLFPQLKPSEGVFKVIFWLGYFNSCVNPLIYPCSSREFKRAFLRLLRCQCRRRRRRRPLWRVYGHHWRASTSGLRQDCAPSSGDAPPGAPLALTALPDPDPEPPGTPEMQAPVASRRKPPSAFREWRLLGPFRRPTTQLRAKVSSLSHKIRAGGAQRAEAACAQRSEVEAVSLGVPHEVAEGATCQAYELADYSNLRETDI
The test is described as follows: Displacement of [3H]-Prazosin from human recombinant adrenergic Alpha1D receptor expressed in cells at 10 uM after 90 mins by microbeta scintillation counting method relative to control. It counts as cell-based.

Test [4] addresses Beta-2 adrenergic receptor (Homo sapiens, UniProt P07550). Kind of test: Displacement of [3H]-CGP12177 from human recombinant adrenergic Beta2 receptor expressed in Flp-In HEK cells after 90 mins by microbeta scintillation counting method. It counts as cell-based. The procedure, abridged:
as §1

Test [5] addresses T3, Muscarinic acetylcholine receptor M5 (Homo sapiens) (UniProt P08912).
T3 sequence (whole entry): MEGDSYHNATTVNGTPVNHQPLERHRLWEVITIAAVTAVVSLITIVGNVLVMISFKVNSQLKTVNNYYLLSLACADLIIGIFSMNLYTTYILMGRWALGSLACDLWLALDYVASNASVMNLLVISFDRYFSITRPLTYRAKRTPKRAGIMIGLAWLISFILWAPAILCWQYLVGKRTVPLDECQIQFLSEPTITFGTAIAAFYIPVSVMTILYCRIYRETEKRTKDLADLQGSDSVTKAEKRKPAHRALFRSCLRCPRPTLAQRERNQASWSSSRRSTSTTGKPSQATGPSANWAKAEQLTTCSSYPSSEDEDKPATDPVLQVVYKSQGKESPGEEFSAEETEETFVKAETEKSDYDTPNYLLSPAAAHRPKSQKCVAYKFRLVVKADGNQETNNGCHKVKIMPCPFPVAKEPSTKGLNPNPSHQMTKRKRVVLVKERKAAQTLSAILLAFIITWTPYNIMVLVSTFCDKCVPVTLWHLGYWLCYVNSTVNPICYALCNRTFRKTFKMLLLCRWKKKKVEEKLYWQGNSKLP
The test is described as follows: Displacement of [3H]-QNB/[3H]-NMS from human recombinant Muscarinic acetylcholine M5 receptor expressed in stable CHO cells at 10 uM after 90 mins by microbeta scintillation counting method relative to control. The class given is cell-based. (In general: Loss of bound radioactivity is the signal in a displacement assay; it reports binding, not function.)

For test [6], the target named is 5-hydroxytryptamine receptor 2B (Homo sapiens, UniProt P41595). Kind of test: Displacement of [3H]-LSD from human recombinant 5-HT2B receptor stably expressed in HEK cells after 90 mins by microbeta scintillation counting method. It counts as cell-based. Particulars: read-out: pKi (converted). The procedure, abridged: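 Run by NIMH Psychoactive Drug Screening Program. Otherwise, competition binding curves are generated and pKi is taken from a sigmoidal curve fit. Data are either triplicate measurements within one experiment, with the error from the fit, or the mean of repeated experiments, each run in triplicate.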

The target in test [7] is Histamine H4 receptor (Homo sapiens, UniProt Q9H3N8). The test is described as follows: Displacement of [3H]-Histamine from human recombinant histamine H4 receptor expressed in HEKT cells at 10 uM after 90 mins by microbeta scintillation counting method relative to control. It counts as cell-based. The procedure, abridged: as §1
A short description of test [8]: Displacement of [3H]-PK11195 from PBR receptor in rat brain after 90 mins by microbeta scintillation counting method. It counts as tissue-based. The procedure, abridged:
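Radioligand binding run by the NIMH Psychoactive Drug Screening Program. Otherwise Ki comes from sigmoidal curve fits of triplicate measurements in a single experiment, or is averaged over repeated experiments each run in triplicate.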

The target in test [9] is D(1B) dopamine receptor (Homo sapiens, UniProt P21918). The test is described as follows: Displacement of [3H]-SCH23390 from human recombinant dopamine D5 receptor expressed in HEKT cells after 90 mins by microbeta scintillation counting method. The class given is cell-based. The procedure, abridged:
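Radioligand binding was run by the NIMH Psychoactive Drug Screening Program. Compounds were first screened at 10 μM. Those giving ≥50% binding were taken to full competition curves. Ki is reported as pKi from a sigmoidal curve fit of triplicate measurements in a single experiment; the error is the curve-fit error.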

In test [10] the target is D(1A) dopamine receptor (Homo sapiens, UniProt P21728). The test is described as follows: Displacement of [3H]-SCH23390 from human recombinant dopamine D1 receptor expressed in HEKT cells at 10 uM after 90 mins by microbeta scintillation counting method relative to control. It counts as cell-based.
Test [11] has as its target D(2) dopamine receptor (Homo sapiens, UniProt P14416). The test is described as follows: Displacement of [3H]-N-methylspiperone from human recombinant dopamine D2 receptor expressed in stable fibroblast cells after 90 mins by microbeta scintillation counting method. It counts as cell-based. The procedure, abridged: as §1
Test [12] addresses 5-hydroxytryptamine receptor 5A (Homo sapiens, UniProt P47898). The test is described as follows: Displacement of [3H]-LSD from human recombinant 5-HT5A receptor expressed in Flp-In CHO cells after 90 mins by microbeta scintillation counting method. It counts as cell-based. The procedure, abridged:
as §1

Chain of Beta-2 adrenergic receptor (P07550 whole entry): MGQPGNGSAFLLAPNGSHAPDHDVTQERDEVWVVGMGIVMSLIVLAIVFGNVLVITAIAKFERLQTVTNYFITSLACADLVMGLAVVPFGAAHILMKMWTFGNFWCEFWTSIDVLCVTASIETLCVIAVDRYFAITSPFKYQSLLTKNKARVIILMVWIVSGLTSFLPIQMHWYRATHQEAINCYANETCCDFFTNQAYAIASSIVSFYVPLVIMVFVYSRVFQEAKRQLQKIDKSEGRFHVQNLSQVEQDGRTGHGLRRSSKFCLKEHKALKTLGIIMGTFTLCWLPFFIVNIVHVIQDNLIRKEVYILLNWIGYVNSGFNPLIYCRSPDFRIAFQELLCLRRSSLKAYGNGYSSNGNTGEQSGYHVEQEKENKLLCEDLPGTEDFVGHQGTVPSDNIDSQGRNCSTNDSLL
Chain of D(1B) dopamine receptor (P21918 whole entry): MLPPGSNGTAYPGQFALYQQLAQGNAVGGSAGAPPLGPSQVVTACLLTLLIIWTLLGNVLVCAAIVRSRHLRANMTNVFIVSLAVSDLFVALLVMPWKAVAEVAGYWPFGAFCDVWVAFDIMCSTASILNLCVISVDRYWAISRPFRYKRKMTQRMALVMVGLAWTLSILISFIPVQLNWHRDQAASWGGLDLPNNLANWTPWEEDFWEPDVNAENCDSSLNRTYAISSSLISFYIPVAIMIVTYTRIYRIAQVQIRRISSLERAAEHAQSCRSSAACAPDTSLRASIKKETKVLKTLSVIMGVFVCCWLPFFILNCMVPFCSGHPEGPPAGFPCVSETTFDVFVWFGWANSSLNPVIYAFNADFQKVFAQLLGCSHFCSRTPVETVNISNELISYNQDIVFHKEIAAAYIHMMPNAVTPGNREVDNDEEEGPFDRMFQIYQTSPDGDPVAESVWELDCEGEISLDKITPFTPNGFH
Chain of 5-hydroxytryptamine receptor 5A (P47898 whole entry): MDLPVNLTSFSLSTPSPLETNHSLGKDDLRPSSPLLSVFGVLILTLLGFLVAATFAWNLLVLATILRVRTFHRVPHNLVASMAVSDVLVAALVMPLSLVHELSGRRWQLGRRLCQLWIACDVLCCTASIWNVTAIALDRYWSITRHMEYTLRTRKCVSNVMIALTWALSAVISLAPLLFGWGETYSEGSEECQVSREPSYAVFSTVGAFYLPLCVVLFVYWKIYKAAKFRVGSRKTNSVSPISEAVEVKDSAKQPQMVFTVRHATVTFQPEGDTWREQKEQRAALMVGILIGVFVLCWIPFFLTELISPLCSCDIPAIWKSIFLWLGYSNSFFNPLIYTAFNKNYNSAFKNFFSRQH
Chain of D(1A) dopamine receptor (P21728 whole entry): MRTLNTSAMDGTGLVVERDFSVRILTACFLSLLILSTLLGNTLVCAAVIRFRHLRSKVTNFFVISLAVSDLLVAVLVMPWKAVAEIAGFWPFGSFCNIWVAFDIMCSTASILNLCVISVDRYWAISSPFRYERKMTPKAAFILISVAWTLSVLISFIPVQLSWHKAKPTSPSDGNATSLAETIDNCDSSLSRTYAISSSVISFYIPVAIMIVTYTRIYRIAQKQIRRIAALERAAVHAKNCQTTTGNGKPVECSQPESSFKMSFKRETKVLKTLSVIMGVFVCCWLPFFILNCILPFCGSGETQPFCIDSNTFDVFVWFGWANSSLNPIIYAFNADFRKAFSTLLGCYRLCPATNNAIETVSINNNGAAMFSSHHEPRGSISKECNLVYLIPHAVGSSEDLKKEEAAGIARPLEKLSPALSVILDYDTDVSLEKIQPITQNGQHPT
Chain of D(2) dopamine receptor (P14416 whole entry): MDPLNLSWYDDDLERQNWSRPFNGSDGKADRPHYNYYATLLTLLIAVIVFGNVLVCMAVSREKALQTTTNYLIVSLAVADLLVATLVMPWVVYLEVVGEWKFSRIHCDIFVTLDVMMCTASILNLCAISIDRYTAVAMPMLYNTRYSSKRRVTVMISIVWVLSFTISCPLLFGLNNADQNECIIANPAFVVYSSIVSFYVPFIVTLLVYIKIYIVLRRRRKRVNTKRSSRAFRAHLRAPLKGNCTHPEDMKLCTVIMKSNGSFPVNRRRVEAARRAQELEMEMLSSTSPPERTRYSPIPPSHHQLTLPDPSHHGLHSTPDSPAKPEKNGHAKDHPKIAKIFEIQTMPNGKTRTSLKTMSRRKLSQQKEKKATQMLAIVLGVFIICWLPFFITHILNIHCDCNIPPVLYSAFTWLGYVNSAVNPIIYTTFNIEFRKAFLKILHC
Chain of 5-hydroxytryptamine receptor 1E (P28566 whole entry): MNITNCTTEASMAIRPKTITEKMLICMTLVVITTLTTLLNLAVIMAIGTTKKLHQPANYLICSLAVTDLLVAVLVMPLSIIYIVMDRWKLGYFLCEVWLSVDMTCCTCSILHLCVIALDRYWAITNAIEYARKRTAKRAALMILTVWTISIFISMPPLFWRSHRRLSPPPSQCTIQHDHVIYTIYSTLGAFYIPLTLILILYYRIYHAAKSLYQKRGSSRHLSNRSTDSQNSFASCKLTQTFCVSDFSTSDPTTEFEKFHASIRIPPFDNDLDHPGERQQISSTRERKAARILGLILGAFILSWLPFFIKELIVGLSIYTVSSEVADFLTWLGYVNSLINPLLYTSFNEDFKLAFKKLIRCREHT
Chain of Histamine H4 receptor (Q9H3N8 whole entry): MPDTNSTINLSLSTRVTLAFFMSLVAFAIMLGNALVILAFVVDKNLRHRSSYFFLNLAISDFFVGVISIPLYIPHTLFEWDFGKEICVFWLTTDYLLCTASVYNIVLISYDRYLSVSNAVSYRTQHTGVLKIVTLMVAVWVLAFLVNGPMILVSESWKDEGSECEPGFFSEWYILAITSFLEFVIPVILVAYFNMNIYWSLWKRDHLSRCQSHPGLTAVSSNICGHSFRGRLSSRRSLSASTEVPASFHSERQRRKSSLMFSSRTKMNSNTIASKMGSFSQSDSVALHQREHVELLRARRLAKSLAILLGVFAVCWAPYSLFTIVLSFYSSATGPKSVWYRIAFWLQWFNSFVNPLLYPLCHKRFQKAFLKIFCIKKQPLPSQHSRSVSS
Chain of 5-hydroxytryptamine receptor 2B (P41595 whole entry): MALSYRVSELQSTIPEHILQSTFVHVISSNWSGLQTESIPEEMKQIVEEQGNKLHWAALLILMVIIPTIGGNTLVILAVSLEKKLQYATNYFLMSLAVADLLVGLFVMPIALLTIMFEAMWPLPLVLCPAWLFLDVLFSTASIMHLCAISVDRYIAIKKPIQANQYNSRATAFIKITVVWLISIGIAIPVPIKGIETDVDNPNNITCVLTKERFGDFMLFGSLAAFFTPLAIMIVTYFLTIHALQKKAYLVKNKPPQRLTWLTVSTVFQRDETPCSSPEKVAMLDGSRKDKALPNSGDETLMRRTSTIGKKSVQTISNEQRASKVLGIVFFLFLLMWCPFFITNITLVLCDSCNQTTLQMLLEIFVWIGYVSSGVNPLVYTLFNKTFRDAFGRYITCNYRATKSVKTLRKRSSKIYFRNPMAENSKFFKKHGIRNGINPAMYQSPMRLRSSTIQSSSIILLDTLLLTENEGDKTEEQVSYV

On to `COc1cc(OC)c2c(c1)OC[C@@]1(C)NCC[C@@H]21` (racemic), for which the inhibition in test [1], in test [3], in test [5], in test [7] and in test [10] was under 50% throughout. Also, the Ki was over 10 µM in [2]; 0.575 µM in test [4]; 0.251 µM in test [6]; over 10 µM in test [9]; over 10 µM in [11]. The same compound returned a pKi in [8] of under 5.

Take `C[C@@]12CN(c3ccccc3)c3ccccc3[C@@H]1CCN2` (racemic): the Ki in [2], in [4], in [9] and in [11] was over 10 µM throughout.

For `CC[C@H]1c2ccccc2N(c2ccccc2)C[C@@]1(C)N` (racemic), the Ki was over 10 µM in test [2]; over 10 µM in test [4]; 0.794 µM in [6]; over 10 µM in test [9]; over 10 µM in test [12]; over 10 µM in test [11].

On to `CC[C@H]1c2cc(C)ccc2OC[C@@]1(C)N` (racemic), for which the inhibition in test [1], in test [3], in [5], in [7] and in test [10] was under 50% each time. In addition, the Ki in test [2] was over 10 µM; in test [4], over 10 µM; in test [6], 0.178 µM; in [9], over 10 µM; in [12], over 10 µM; in [11], over 10 µM. Moreover, the negative-log Ki (pKi) in [8] was under 5.

Turning to `CC[C@H]1c2cc(OC)ccc2CC[C@@]1(C)N` (racemic), the inhibition in test [1], in test [3], in test [5], in test [7] and in test [10] was under 50% throughout. Also, the Ki in [2] was over 10 µM; in test [4], 5.01 µM; in test [6] it was 0.145 µM; in [9], over 10 µM; in test [12], 2 µM; in [11] it was over 10 µM. The same compound displayed a pKi in test [8] of under 5.
